ChEMBL document CHEMBL1140705, “Synthesis and evaluation of N-methyl and S-methyl 11C-labeled 6-methylthio-2-(4'-N,N-dimethylamino)phenylimidazo[1,2-a]pyridines as radioligands for imaging beta-amyloid plaques in Alzheimer's disease” (J Med Chem, 2008)

Experiments:
[1] = molecular target: Amyloid-beta precursor protein (Homo sapiens, UniProt P05067); experiment: Binding affinity to beta amyloid plaque in human Alzheimer's disease brain tissue; assay type: tissue-based
Procedure, shortened: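 Competition binding in human AD brain homogenate (1:500 in PBS) against [3H]PIB (0.4 nM), displacer 10^-10 to 10^-5 M from DMSO dilutions, total volume 1.0 mL PBS, 2 h at 37 °C; filtration on polyethyleneimine-treated GF/B, PBS washes, scintillation counting. One-site competition fit; Ki by Cheng-Prusoff using KD from homologous displacement Scatchard analysis.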

[2] = Lipophilicity, log D at pH 7.4; assay type: physicochemical; conditions: buffer
Procedure, shortened: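 Shake-flask partition: 3-5 mg ligand in 0.1 M PBS pH 7.4 (6.0 mL) with n-octanol (1.0 mL), vortexed, shaken, held 10 min at room temperature, centrifuged 5000g. Both phases quantified by reverse-phase HPLC; P taken as organic/aqueous concentration ratio; n = 3.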

[3] = Stability in rat whole blood after 60 mins; assay type: ADME, tissue-based; conditions: read-out: Stability
Procedure, shortened: (§1)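 No-carrier-added [11C] tracer (25.0 µCi monkey, 46.5 µCi rat) in 1 mL whole blood, shaken at 37 °C. Aliquots taken at 60 and 90 min into acetonitrile spiked with carrier, centrifuged, and supernatant radio-HPLC gives percent unchanged. Pellet counting gives extraction recovery.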

[4] = Stability in rat brain after 60 mins; assay type: ADME, tissue-based; conditions: read-out: Stability
Procedure, shortened: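 Rat brain (1.75 g) homogenized in saline on ice and incubated with formulated [11C] tracer (186 µCi) at 37 °C with shaking. Aliquots quenched into carrier-spiked acetonitrile, centrifuged, and supernatant analysed by radio-HPLC for percent unchanged.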

[5] = Stability in monkey whole blood after 30 mins; assay type: ADME, tissue-based, Macaca mulatta; conditions: rhesus monkey, read-out: Stability
[6] = Stability in monkey whole blood after 90 mins; assay type: ADME, tissue-based, Macaca mulatta; conditions: rhesus monkey, read-out: Stability; procedure, shortened: as §1
Plasma [7] = experiment: Biodistribution in rat plasma at 0.9 to 1.9 Ci/umol, penile iv after 2.33 mins; assay type: ADME, organism-based; conditions: in vivo, 140 s
Procedure, shortened: (§2)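 No-carrier-added [11C] tracer (0.82-3.6 mCi) given by penile vein to rats, killed at 2.33, 2.83 or 30 min. Brain tissue extracted and homogenized in acetonitrile/water with carrier, plasma treated likewise, urine analysed directly, all by reverse-phase radio-HPLC. Radioactivity normalized to injected dose and body weight as % SUV, split into parent and three radiometabolites.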

Cerebellum [8] = experiment: Biodistribution in rat cerebellum at 0.9 to 1.9 Ci/umol, penile iv after 2.83 mins; assay type: ADME, organism-based; conditions: in vivo, 170 s; procedure, shortened: as §2
Cerebrum [9] = experiment: Biodistribution in rat cerebrum at 0.9 to 1.9 Ci/umol, penile iv after 2.83 mins; assay type: ADME, organism-based; conditions: in vivo, 170 s; procedure, shortened: as §2
Plasma [10] = experiment: Biodistribution in rat plasma at 0.9 to 1.9 Ci/umol, penile iv after 2.83 mins; assay type: ADME, organism-based; conditions: in vivo, 170 s; procedure, shortened: as §2
Rattus norvegicus [11] = experiment: Biodistribution in rat urine at 0.9 to 1.9 Ci/umol, penile iv after 2.83 mins; assay type: ADME, organism-based; conditions: in vivo, 170 s; procedure, shortened: as §2
Cerebellum [12] = experiment: Biodistribution in rat cerebellum at 0.9 to 1.9 Ci/umol, penile iv after 30 mins; assay type: ADME, organism-based; conditions: in vivo, 0.5 h; procedure, shortened: as §2
Cerebrum [13] = experiment: Biodistribution in rat cerebrum at 0.9 to 1.9 Ci/umol, penile iv after 30 mins; assay type: ADME, organism-based; conditions: in vivo, 0.5 h; procedure, shortened: as §2
Plasma [14] = experiment: Biodistribution in rat plasma at 0.9 to 1.9 Ci/umol, penile iv after 30 mins; assay type: ADME, organism-based; conditions: in vivo, 0.5 h; procedure, shortened: as §2
Cerebellum [15] = experiment: Biodistribution in rat cerebellum at 22.94 umol/kg bolus injection after 10 mins; assay type: ADME, organism-based; conditions: in vivo
Procedure, shortened: (§3)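 Carrier-added [11C] tracer (carrier 22.94 µmol/kg) injected as bolus into one rat, tissues and plasma taken at 10 min. Samples extracted into acetonitrile and analysed by radio-HPLC. Results given as % SUV, partitioned into parent and radiometabolites A-C.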

Cerebrum [16] = experiment: Biodistribution in rat cerebrum at 22.94 umol/kg bolus injection after 10 mins; assay type: ADME, organism-based; conditions: in vivo; procedure, shortened: as §3
Plasma [17] = experiment: Biodistribution in rat plasma at 22.94 umol/kg bolus injection after 10 mins; assay type: ADME, organism-based; conditions: in vivo; procedure, shortened: as §3
Plasma [18] = experiment: Drug level in monkey plasma at 1.35 Ci/umol after 10 mins; assay type: ADME, cell-free, Macaca mulatta; conditions: rhesus monkey
Procedure, shortened: (§4)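 Two monkey experiments with no-carrier-added [11C] tracer given iv. Anticoagulated venous blood drawn at 10 and 30 min, plasma analysed by radio-HPLC. Parent fraction reported as percent of plasma radioactivity and as % SUV.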

Plasma [19] = experiment: Drug level in monkey plasma at 1.35 Ci/umol after 30 mins; assay type: ADME, cell-free, Macaca mulatta; conditions: rhesus monkey, 0.5 h; procedure, shortened: as §4
[20] = Radiochemical stability after 3 hrs at pH 7.5; assay type: physicochemical; conditions: pH 7.5, 3 h
Procedure, shortened: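 Purity of formulated tracer (saline with ethanol and polysorbate 80, pH ~7.5) followed over 3 h by radio-HPLC on a C18 column, MeOH/H2O/Et3N 70:30:0.1.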

[21] = Biodistribution in rat cerebrum at 0.9 to 1.9 Ci/umol, penile iv after 2.33 mins; conditions: in vivo, 140 s
Rattus norvegicus [22] = experiment: Ratio of brain radioactivity at maximal uptake to that at 60 min in iv dosed rat after 60 mins; conditions: in vivo, 1 h
Mus musculus = experiment: Ratio of brain radioactivity at maximal uptake to that at 60 min in iv dosed mouse after 60 mins; conditions: in vivo, 1 h
[23] = molecular target: 5-hydroxytryptamine receptor 6 (Homo sapiens) (UniProt P50406); experiment: Displacement of […] from 5HT6 receptor at 10 uM
5-hydroxytryptamine receptor 6 (Homo sapiens), sequence (P50406 whole entry): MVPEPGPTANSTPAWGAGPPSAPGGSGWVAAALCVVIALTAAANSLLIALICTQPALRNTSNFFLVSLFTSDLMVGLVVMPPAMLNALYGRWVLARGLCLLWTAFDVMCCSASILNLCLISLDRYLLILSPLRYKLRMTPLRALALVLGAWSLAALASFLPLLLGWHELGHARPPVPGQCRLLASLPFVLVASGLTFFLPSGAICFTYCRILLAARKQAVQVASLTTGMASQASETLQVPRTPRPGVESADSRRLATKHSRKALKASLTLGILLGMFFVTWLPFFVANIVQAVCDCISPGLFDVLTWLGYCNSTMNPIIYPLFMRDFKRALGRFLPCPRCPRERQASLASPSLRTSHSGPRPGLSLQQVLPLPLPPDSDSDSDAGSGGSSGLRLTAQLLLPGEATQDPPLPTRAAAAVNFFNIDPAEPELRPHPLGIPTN

[24] = molecular target: 5-hydroxytryptamine receptor 7 (Homo sapiens) (UniProt P34969); experiment: Displacement of […] from 5HT7 receptor at 10 uM
5-hydroxytryptamine receptor 7 (Homo sapiens), sequence (P34969 whole entry): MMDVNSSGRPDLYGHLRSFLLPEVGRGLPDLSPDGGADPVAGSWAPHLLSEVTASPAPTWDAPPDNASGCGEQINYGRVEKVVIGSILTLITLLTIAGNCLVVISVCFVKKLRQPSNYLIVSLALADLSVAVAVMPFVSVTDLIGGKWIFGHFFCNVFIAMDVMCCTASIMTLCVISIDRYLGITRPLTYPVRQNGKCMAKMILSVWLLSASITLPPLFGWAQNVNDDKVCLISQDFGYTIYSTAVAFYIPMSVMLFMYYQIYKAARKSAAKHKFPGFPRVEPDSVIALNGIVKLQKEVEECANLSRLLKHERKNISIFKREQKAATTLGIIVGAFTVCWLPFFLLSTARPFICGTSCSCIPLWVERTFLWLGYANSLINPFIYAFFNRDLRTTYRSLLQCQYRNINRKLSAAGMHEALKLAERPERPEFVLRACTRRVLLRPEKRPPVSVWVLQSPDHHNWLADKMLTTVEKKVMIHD

[25] = molecular target: Alpha-1A adrenergic receptor (Homo sapiens) (UniProt P35348); experiment: Displacement of […] from adrenergic Alpha-1A receptor at 10 uM
[26] = molecular target: Alpha-1B adrenergic receptor (Homo sapiens) (UniProt P35368); experiment: Displacement of […] from adrenergic alpha-1b receptor at 10 uM
[27] = molecular target: Alpha-2A adrenergic receptor (Homo sapiens) (UniProt P08913); experiment: Displacement of […] from adrenergic alpha-2a receptor at 10 uM
[28] = molecular target: Beta-2 adrenergic receptor (Homo sapiens) (UniProt P07550); experiment: Displacement of […] from adrenergic beta 2 receptor at 10 uM
[29] = molecular target: D(1A) dopamine receptor (Homo sapiens) (UniProt P21728); experiment: Displacement of […] from dopamine D1 receptor at 10 uM
[30] = molecular target: D(2) dopamine receptor (Homo sapiens) (UniProt P14416); experiment: Displacement of […] from dopamine D2 receptor at 10 uM
[31] = molecular target: D(3) dopamine receptor (Homo sapiens) (UniProt P35462); experiment: Displacement of […] from dopamine D3 receptor at 10 uM
D(3) dopamine receptor (Homo sapiens), sequence (P35462 whole entry): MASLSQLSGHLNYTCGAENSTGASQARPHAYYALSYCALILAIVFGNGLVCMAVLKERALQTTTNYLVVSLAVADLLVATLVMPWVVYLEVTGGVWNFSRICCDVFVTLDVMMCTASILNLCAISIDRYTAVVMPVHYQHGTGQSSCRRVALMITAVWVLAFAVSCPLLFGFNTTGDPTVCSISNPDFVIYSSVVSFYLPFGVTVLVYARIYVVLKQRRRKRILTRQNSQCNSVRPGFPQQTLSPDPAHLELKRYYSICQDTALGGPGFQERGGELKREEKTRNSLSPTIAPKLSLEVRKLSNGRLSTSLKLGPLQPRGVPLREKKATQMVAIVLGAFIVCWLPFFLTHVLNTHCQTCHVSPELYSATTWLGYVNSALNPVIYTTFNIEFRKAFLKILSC

[32] = molecular target: D(4) dopamine receptor (Homo sapiens) (UniProt P21917); experiment: Displacement of […] from dopamine D4 receptor at 10 uM
[33] = molecular target: D(1B) dopamine receptor (Homo sapiens) (UniProt P21918); experiment: Displacement of […] from dopamine D5 receptor at 10 uM
[34] = molecular target: Histamine H1 receptor (Homo sapiens) (UniProt P35367); experiment: Displacement of […] from histamine H1 receptor at 10 uM
Histamine H1 receptor (Homo sapiens), sequence (P35367 whole entry): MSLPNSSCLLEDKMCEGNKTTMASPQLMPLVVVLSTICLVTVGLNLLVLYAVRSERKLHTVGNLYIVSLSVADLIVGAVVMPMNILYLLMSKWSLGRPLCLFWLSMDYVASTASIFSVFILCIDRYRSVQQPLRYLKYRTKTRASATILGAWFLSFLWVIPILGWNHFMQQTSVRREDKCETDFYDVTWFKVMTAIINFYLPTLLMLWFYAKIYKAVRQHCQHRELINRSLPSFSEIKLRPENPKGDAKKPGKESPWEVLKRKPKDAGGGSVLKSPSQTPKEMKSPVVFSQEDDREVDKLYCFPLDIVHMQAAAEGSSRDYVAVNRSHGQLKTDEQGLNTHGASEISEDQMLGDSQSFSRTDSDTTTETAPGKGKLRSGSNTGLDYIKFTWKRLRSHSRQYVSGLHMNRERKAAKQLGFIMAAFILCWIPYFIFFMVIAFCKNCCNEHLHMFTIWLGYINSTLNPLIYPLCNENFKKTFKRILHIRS

[35] = molecular target: 5-hydroxytryptamine receptor 1A (Homo sapiens) (UniProt P08908); experiment: Displacement of […] from 5HT1A receptor at 10 uM
[36] = molecular target: 5-hydroxytryptamine receptor 1B (Homo sapiens) (UniProt P28222); experiment: Displacement of […] from 5HT1B receptor at 10 uM
5-hydroxytryptamine receptor 1B (Homo sapiens), sequence (P28222 whole entry): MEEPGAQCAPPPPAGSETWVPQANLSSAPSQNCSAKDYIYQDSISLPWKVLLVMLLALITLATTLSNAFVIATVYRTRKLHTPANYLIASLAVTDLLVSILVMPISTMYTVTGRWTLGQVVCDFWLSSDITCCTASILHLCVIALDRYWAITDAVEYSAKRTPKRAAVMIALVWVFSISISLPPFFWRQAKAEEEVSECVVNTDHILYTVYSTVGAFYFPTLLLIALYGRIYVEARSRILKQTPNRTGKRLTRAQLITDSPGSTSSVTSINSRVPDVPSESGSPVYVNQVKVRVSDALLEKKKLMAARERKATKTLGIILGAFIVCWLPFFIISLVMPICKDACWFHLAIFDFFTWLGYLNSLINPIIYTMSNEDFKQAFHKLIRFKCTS

[37] = molecular target: 5-hydroxytryptamine receptor 1D (Homo sapiens) (UniProt P28221); experiment: Displacement of […] from 5HT1D receptor at 10 uM
5-hydroxytryptamine receptor 1D (Homo sapiens), sequence (P28221 whole entry): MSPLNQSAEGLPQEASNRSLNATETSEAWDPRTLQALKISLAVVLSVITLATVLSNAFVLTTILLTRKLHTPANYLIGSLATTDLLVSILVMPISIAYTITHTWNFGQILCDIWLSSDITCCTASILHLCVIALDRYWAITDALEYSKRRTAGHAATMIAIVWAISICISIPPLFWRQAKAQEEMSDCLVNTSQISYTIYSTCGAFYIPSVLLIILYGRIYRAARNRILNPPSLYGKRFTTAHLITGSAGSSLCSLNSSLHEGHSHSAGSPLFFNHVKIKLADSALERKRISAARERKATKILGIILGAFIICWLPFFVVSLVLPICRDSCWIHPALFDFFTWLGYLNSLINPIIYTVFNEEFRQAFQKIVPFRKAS

[38] = molecular target: 5-hydroxytryptamine receptor 1E (Homo sapiens) (UniProt P28566); experiment: Displacement of […] from 5HT1E receptor at 10 uM
5-hydroxytryptamine receptor 1E (Homo sapiens), sequence (P28566 whole entry): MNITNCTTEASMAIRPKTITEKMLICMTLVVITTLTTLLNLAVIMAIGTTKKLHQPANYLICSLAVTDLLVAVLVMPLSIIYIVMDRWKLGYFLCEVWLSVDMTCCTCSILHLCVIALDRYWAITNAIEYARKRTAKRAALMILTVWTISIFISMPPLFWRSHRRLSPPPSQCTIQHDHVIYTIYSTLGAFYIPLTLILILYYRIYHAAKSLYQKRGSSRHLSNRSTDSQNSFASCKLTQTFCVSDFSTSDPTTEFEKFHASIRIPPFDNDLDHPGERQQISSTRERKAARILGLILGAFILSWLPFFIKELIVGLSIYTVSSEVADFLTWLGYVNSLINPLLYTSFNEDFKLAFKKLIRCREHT

[39] = molecular target: 5-hydroxytryptamine receptor 2A (Homo sapiens) (UniProt P28223); experiment: Displacement of […] from 5HT2A receptor at 10 uM
5-hydroxytryptamine receptor 2A (Homo sapiens), sequence (P28223 whole entry): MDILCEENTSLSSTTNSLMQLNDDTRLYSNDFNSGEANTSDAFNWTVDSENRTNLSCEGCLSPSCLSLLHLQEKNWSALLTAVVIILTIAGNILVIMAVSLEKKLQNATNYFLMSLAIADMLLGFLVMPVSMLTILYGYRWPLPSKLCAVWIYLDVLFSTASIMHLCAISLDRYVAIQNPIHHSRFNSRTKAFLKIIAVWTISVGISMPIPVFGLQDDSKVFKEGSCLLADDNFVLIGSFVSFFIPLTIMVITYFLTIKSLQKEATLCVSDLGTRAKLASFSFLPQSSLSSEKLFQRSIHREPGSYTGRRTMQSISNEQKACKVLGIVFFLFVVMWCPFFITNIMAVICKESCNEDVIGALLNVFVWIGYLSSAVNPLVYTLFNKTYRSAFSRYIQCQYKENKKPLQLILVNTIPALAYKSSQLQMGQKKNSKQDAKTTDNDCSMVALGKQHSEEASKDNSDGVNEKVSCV

[40] = molecular target: 5-hydroxytryptamine receptor 2B (Homo sapiens) (UniProt P41595); experiment: Displacement of […] from 5HT2B receptor at 10 uM
[41] = molecular target: 5-hydroxytryptamine receptor 2C (Homo sapiens) (UniProt P28335); experiment: Displacement of […] from 5HT2C receptor at 10 uM
[42] = molecular target: 5-hydroxytryptamine receptor 3A (Homo sapiens) (UniProt P46098); experiment: Displacement of […] from 5HT3 receptor at 10 uM
[43] = molecular target: 5-hydroxytryptamine receptor 5A (Homo sapiens) (UniProt P47898); experiment: Displacement of […] from 5HT5A receptor at 10 uM
5-hydroxytryptamine receptor 5A (Homo sapiens), sequence (P47898 whole entry): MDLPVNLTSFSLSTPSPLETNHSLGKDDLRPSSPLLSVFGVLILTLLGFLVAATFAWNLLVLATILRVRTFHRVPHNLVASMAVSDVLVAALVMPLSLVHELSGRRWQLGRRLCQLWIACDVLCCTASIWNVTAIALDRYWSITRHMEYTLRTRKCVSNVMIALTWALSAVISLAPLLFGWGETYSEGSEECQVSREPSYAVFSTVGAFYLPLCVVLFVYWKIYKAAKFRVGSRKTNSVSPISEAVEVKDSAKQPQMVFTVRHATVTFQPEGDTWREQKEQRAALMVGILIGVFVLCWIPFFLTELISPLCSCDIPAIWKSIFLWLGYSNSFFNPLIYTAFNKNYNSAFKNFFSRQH

[44] = molecular target: Mu-type opioid receptor (Homo sapiens) (UniProt P35372); experiment: Displacement of radioligand from mu opioid receptor at 10 uM
Mu-type opioid receptor (Homo sapiens), sequence (P35372 whole entry): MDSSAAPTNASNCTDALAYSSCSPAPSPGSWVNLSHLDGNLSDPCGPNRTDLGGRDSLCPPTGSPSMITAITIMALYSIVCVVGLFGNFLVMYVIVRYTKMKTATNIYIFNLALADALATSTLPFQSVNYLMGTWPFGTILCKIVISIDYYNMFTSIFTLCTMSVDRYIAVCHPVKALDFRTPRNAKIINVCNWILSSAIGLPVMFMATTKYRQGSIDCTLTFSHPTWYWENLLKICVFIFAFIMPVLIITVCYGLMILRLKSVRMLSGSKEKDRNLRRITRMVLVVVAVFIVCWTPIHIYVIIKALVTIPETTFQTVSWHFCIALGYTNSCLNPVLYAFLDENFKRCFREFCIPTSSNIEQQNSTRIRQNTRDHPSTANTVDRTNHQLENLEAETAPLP

Amyloid-beta precursor protein, sequence (P05067 whole entry): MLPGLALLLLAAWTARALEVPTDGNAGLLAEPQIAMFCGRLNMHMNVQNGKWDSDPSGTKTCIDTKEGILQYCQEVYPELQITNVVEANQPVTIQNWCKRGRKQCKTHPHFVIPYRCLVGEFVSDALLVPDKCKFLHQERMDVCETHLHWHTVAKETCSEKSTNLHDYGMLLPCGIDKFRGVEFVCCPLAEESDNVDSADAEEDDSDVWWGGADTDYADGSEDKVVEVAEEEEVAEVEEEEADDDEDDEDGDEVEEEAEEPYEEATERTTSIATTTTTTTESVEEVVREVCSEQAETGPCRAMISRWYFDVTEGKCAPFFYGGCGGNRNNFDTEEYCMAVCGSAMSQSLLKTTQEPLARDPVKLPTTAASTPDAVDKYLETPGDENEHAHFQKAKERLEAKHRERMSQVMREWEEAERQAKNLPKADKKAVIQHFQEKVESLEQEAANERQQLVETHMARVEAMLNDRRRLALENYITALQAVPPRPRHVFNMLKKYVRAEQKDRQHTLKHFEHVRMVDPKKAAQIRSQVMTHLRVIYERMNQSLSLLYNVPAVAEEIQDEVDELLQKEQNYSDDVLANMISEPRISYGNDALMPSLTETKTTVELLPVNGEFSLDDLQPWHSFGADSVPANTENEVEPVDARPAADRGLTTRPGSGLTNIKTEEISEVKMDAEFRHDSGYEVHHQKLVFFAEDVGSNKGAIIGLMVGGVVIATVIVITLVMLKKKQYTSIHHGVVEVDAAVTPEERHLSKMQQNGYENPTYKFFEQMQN

Q: Which results are given for `COC(=O)CCSc1ccc2nc(-c3ccc(N(C)C)cc3)cn2c1`?
A: Ki [1]: 0.205 µM; logD [2]: 3.6

Q: For `CN(C)c1ccc(-c2cn3cc(S[11CH3])ccc3n2)cc1`, which remaining at 1 h [3] is on record?
A: The remaining at 1 h was 91%.

Q: What about the remaining at 1 h [4] of the same compound?
A: The remaining at 1 h was 93.6%.

Q: And the remaining at 0.5 h [5]?
A: Its remaining at 0.5 h is 96.2%.

Q: And the remaining at 1.5 h [6]?
A: Its remaining at 1.5 h is 94.5%.

Q: What about the Drug uptake (Plasma [7]) of the same compound?
A: Its Drug uptake is 9.57%.

Q: And the Drug uptake (Cerebellum [8])?
A: The Drug uptake was 31.9%.

Q: And the Drug uptake (Cerebrum [9])?
A: Its Drug uptake is 30.2%.

Q: What about the Drug uptake (Plasma [10]) of the same compound?
A: Its Drug uptake is 9.15%.

Q: And the Drug uptake (Rattus norvegicus [11])?
A: The Drug uptake was 25.7%.

Q: What about the Drug uptake (Cerebellum [12]) of the same compound?
A: Its Drug uptake is 18.6%.

Q: What about the Drug uptake (Cerebrum [13]) of the same compound?
A: The Drug uptake was 13%.

Q: And the Drug uptake (Plasma [14])?
A: Its Drug uptake is 0.2%.

Q: And the Drug uptake (Cerebellum [15])?
A: Its Drug uptake is 83.1%.

Q: What about the Drug uptake (Cerebrum [16]) of the same compound?
A: Its Drug uptake is 80.9%.

Q: What about the Drug uptake (Plasma [17]) of the same compound?
A: The Drug uptake was 55.3%.

Q: What about the Activity (Plasma [18]) of the same compound?
A: Its Activity is 12.4%.

Q: What about the Activity (Plasma [19]) of the same compound?
A: The Activity was 3.5%.

Q: And the Stability [20]?
A: The Stability was “Stable”.

Q: What about the Drug uptake [21] of the same compound?
A: Its Drug uptake is 41.9%.

Q: And the Ratio (Rattus norvegicus [22])?
A: Its Ratio is 18.7.

Q: What about the Ratio (Mus musculus) of the same compound?
A: The Ratio was 11.1.

Q: Which logD [2] does the source give for `CN(C)c1ccc(-c2cn3cc(I)ccc3n2)cc1` here?
A: The logD was 3.58.

Q: For `CSc1ccc2nc(-c3ccc(N(C)[11CH3])cc3)cn2c1`, which Ratio (Rattus norvegicus [22]) is on record?
A: The Ratio was 6.1.

Q: Which results are given for `CSc1ccc2nc(-c3ccc(N(C)C)cc3)cn2c1`?
A: Activity [23]: < 50%; Activity [24]: < 50%; Activity [25]: < 50%; Activity [26]: < 50%; Activity [27]: < 50%; Activity [28]: < 50%; Activity [29]: < 50%; Activity [30]: < 50%; Activity [31]: < 50%; Activity [32]: < 50%; Activity [33]: < 50%; Activity [34]: < 50%; logD [2]: 4.1; Activity [35]: < 50%; Activity [36]: < 50%; Activity [37]: < 50%; Activity [38]: < 50%; Activity [39]: < 50%; Activity [40]: < 50%; Activity [41]: < 50%; Activity [42]: < 50%; Activity [43]: < 50%; inhibition [44]: < 50%

Q: Which Ki [1] does the source give for `CSc1ccc2nc(-c3ccc(N)cc3)cn2c1` here?
A: The Ki was 0.377 µM.

Q: What about the logD [2] of the same compound?
A: The logD was 2.6.

Q: For `CNc1ccc(-c2cn3cc(SC)ccc3n2)cc1`, which Ki [1] is on record?
A: The Ki was 0.08 µM.

Q: What about the logD [2] of the same compound?
A: Its logD is 3.6.
